Source: ChEMBL document CHEMBL3351579, “Structural optimization of a retrograde trafficking inhibitor that protects cells from infections by human polyoma- and papillomaviruses” (Bioorg Med Chem, 2014)
Activity calls are given as the source filed them. The calls are words filed in the database; no cut-off is given here.

What was measured:
JC polyomavirus [1] = experiment: Antiviral activity against JC polyomavirus Mad1-SVEdelta infected in SVG-A cells assessed as viral infectivity level pre-incubated for 0.5 hrs with 25 uM compound before viral infection for 72 hrs by flow cytometry relative to DMSO control; type: functional
JC polyomavirus [2] = experiment: (§1) Inhibition of retrograde transport of JC polyomavirus Mad1-SVEdelta infected in SVG-A cells assessed as reduction in co-localization of viral capsid protein VP1 and ER protein PDI pre-incubated for 0.5 hrs with compound before viral infection for 1 hr followed by incubation with compound at 0.1 mM for 8 hrs by proximity ligation assay; type: functional, cell-based
Method in brief: (§2)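 SVG-A cells in MEM with 10% FBS were pretreated 0.5 h, then given JCPyV Mad1-SVEΔ at MOI 100 for 1 h at 37°C. After washing, compound (0.05 or 0.1 mM) or vehicle was re-added for 8 h at 37°C. Cells were fixed (4% PFA), permeabilised (0.5% Triton, 0.5 h) and blocked (5% donkey serum), then stained overnight at 4°C with rabbit anti-VP1 (1:1,000) plus mouse anti-PDI (1:100). Read-out: proximity ligation, confocal maximal z-projections.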

JC polyomavirus [3] = experiment: Antiviral activity against JC polyomavirus Mad1-SVEdelta infected in SVG-A cells assessed as reduction in viral infectivity pre-incubated for 0.5 hrs with compound before viral infection for 72 hrs by flow cytometry; type: functional, cell-based
Method in brief: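 JCPyV infection of SVG-A cells (1 × 10^5 per well, seeded overnight at 37°C) after 0.5 h pretreatment with compound from 1:2 serial dilutions of a 2500x DMSO stock, final DMSO 0.04%. Virus at MOI 0.25 with compound present for 72 h. Cells fixed in 4% PFA and permeabilized in 1% Triton X-100. Stained with Alexa Fluor-labeled anti-VP1 antibody, infected cells scored by flow cytometry. IC50 from three independent experiments.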

[4] = system: Human papillomavirus type 16; experiment: as §1, with “HPV16 pseudovirus expressing HcRed reporter” for “JC polyomavirus Mad1-SVEdelta”, “L1” for “VP1”, “golgi” for “ER”, “TGN46” for “PDI”, “16” for “8”; type: functional, organism-based; conditions: Human papillomavirus 16
[5] = system: Human papillomavirus type 16; experiment: Antiviral activity against HPV16 pseudovirus expressing HcRed reporter infected in HeLa-M cells assessed as reduction in viral infectivity pre-incubated for 0.5 hrs with compound before viral infection for 72 hrs by flow cytometry; type: functional, organism-based; conditions: Human papillomavirus 16, HeLaM
Method in brief: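 HeLa M cells in DMEM with 10% FBS and 10 mM Hepes pH 7.5, pretreated with compound from 1:2 serial dilutions of a 2500x DMSO stock, final DMSO 0.04%. Challenged with HcRed-reporter HPV16 pseudovirus. Cells fixed in 4% PFA and HcRed-positive cells scored by flow cytometry. IC50 from three independent experiments.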

JC polyomavirus [6] = experiment: as §1, with “0.05” for “0.1”; type: functional, cell-based; method in brief: as §2
JC polyomavirus [7] = experiment: Potency index, ratio of IC50 for Retro-2(cycl) to IC50 for test compound against JC polyomavirus Mad1-SVEdelta infected in SVG-A cells assessed as reduction in viral infectivity pre-incubated for 0.5 hrs with compound before viral infection for 72 hrs by flow cytometry; type: functional
[8] = system: Human papillomavirus type 16; experiment: as §1, with “HPV16 pseudovirus expressing HcRed reporter” for “JC polyomavirus Mad1-SVEdelta”, “L1” for “VP1”, “golgi” for “ER”, “TGN46” for “PDI”, “0.05” for “0.1”, “16” for “8”; type: functional, organism-based; conditions: Human papillomavirus 16

Structure (SMILES) | Activity (JC polyomavirus [1]) | other results
CCCCNc1ccc2c(c1)C(=O)N(Cc1ccc(F)cc1)C(c1ccc(CC)s1)N2 (configuration not stated) | 71% | 
CCc1ccc(-c2nc3ccccc3c(=O)n2Cc2ccc(F)cc2)s1 | 63.3% | 
CCc1ccc(C2N(Cc3ccc(F)cc3)C(=O)c3ccccc3N2C)s1 (configuration not stated) | 60% | 
CCc1ccc(C2Nc3ccccc3C(=O)N2[C@@H](C)c2ccccc2)s1 (mixture of isomers) | 32.4% | 
CCc1ccc(C2Nc3ccccc3C(=O)N2[C@H](C)c2ccccc2)s1 (mixture of isomers) | 52.7% | 
Cc1ccc(C2Nc3ccccc3C(=O)N2c2ccccc2)s1 (racemic) | 57.5% | inhibition (JC polyomavirus [2]): Active; IC50 (JC polyomavirus [3]): 54 µM; inhibition [4]: Active; IC50 [5]: 160 µM
O=C1c2ccccc2NC(c2cccs2)N1c1ccccc1 (racemic) | 81.1% | 
Cc1ccsc1C1Nc2ccccc2C(=O)N1c1ccccc1 (racemic) | 76.4% | 
Cc1csc(C2Nc3ccccc3C(=O)N2c2ccccc2)c1 (racemic) | 55.6% | 
CCc1ccc(C2Nc3ccccc3C(=O)N2c2ccccc2)s1 (racemic) | 47.8% | 
O=C1c2ccccc2NC(c2ccc[nH]2)N1c1ccccc1 (racemic) | 92.4% | 
O=C1c2ccccc2NC(c2ccco2)N1c1ccccc1 (racemic) | 69.9% | 
Cc1ccc(C2Nc3ccccc3C(=O)N2c2ccccc2)o1 (racemic) | 64.4% | 
O=C1c2ccccc2NC(c2cc3ccccc3s2)N1c1ccccc1 (racemic) | 95.3% | 
CCc1ccc(C2NC(=O)c3ccccc3N2)s1 (racemic) | 41.4% | 
CCCN1C(=O)c2ccccc2NC1c1ccc(CC)s1 (racemic) | 76.4% | 
CCc1ccc(C2Nc3ccccc3C(=O)N2C(C)C)s1 (racemic) | 69.9% | 
CCCCN1C(=O)c2ccccc2NC1c1ccc(CC)s1 (racemic) | 42.4% | 
CCc1ccc(C2Nc3ccccc3C(=O)N2C2CCCCC2)s1 (racemic) | 45.7% | 

Structure (SMILES) | Activity (JC polyomavirus [1]) | other results
CCc1ccc(C2Nc3ccccc3C(=O)N2Cc2ccccc2)s1 (racemic) | 13.3% | 
CCc1ccc(C2Nc3ccccc3C(=O)N2CCc2ccccc2)s1 (racemic) | 50.4% | 
CCc1ccc(C2Nc3ccccc3C(=O)N2Cc2cccc3ccccc23)s1 (racemic) | 14.5% | 
CCc1ccc(C2Nc3ccccc3C(=O)N2Cc2ccc(OC)cc2)s1 (racemic) | 21.2% | 
CCc1ccc(C2Nc3ccccc3C(=O)N2Cc2cccc(OC)c2)s1 (racemic) | 27.5% | 
CCc1ccc(C2Nc3ccccc3C(=O)N2Cc2ccccc2OC)s1 (racemic) | 13.7% | 
CCc1ccc(C2Nc3ccccc3C(=O)N2Cc2ccc(OC)cc2OC)s1 (racemic) | 16.4% | 
CCc1ccc(C2Nc3ccccc3C(=O)N2Cc2ccc(F)cc2)s1 (racemic) | 7.62% | 
CCc1ccc(C2Nc3ccccc3C(=O)N2Cc2cccc(F)c2)s1 (racemic) | 14% | 
CCc1ccc(C2Nc3ccccc3C(=O)N2Cc2ccc([N+](=O)[O-])cc2)s1 (racemic) | 30.6% | 
CCc1ccc(C2Nc3ccccc3C(=O)N2Cc2cccc([N+](=O)[O-])c2)s1 (racemic) | 44.5% | 
CCc1ccc(C2Nc3cccc(C)c3C(=O)N2Cc2ccc(F)cc2)s1 (racemic) | 10.2% | 
CCc1ccc(C2Nc3ccc(C)cc3C(=O)N2Cc2ccc(F)cc2)s1 (racemic) | 8.34% | 
CCc1ccc(C2Nc3cc(C)ccc3C(=O)N2Cc2ccc(F)cc2)s1 (racemic) | 67.1% | 
CCc1ccc(C2Nc3c(C)cccc3C(=O)N2Cc2ccc(F)cc2)s1 (racemic) | 44.5% | 
CCc1ccc(C2Nc3ccc(Cl)cc3C(=O)N2Cc2ccc(F)cc2)s1 (racemic) | 13.7% | 
CCc1ccc(C2Nc3cc(Cl)ccc3C(=O)N2Cc2ccc(F)cc2)s1 (racemic) | 21.3% | 
CCc1ccc(C2Nc3ccc(F)cc3C(=O)N2Cc2ccc(F)cc2)s1 (racemic) | 4.45% | inhibition (JC polyomavirus [6]): Active; Ratio IC50 (JC polyomavirus [7]): 6.7; inhibition [8]: Active; IC50 (JC polyomavirus [3]): 8.1 µM; IC50 [5]: 24 µM
CCc1ccc(C2Nc3cc(F)ccc3C(=O)N2Cc2ccc(F)cc2)s1 (racemic) | 8.82% | 
